{
  "source": "paper PMC3078649",
  "about": "(Molecular pharmaceutics, 2010)",
  "key": {"[1]": {"tested_on": "intercellular junctions of Caco-2 cell monolayers", "assay": "Inhibition of intercellular junction resealing", "assay_type": "cell-based", "settings": "for Activity in the resealing assay compared to either ADT6 or HAV6: conjugates with aminocaproic acid (cap) linker; for Inhibition of resealing (% TEER difference between 8- and 2-h time points) compared to blank: AP-BL sides of Caco-2 monolayers (Fig. 5); for Inhibition of resealing of intercellular junctions (TEER time course): 0.5 mM peptide, AP-BL sides, conditioned Caco-2 monolayers", "procedure,_shortened": "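Caco-2 cells were grown on 3 µm-pore Transwell inserts (50,000 cells/insert) and used on days 15–20. Initial TEER was taken after 1 h at 37 °C in HBSS pH 7.4 (10 mM Hepes, 1% glucose, 2.0 mM CaCl2). Cells were conditioned 2 h in calcium-free medium. Peptide (0.5 or 1.0 mM) in Ca-HBSS was added AP, BL or AP-BL, with blank and unrelated-peptide controls. TEER was read hourly, minus 90 Ω × cm2 background, in triplicate. Inhibition was the TEER change from 2 to 8 h.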"}, "[2]": {"tested_on": "E-cadherin-mediated adhesion of Caco-2 cells", "assay": "Homotypic adhesion of Caco-2 single cells to attached cells", "assay_type": "cell-based", "settings": "250 µM peptide", "procedure,_shortened": "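Single Caco-2 cells were released by Ca2+/Mg2+-free EBSS (1 h, 37 °C) and labelled with BCECF-AM. They were added at 5 × 10^4 cells/well to Caco-2 monolayers pretreated 2 h at 37 °C in Ca2+-free EBSS (1 mM Mg2+, 0.1% BSA). Co-incubation with peptide was 2 h at 37 °C. Positive control was anti-E-cadherin antibody DECMA-1 at 1:100. Unbound cells were removed and attached cells lysed; fluorescence was read at ex 485/em 530 nm.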"}, "blood brain barrier [3]": {"tested_on": "blood brain barrier", "assay": "In situ rat brain perfusion, 14C-mannitol permeation", "assay_type": "in vivo", "settings": "for Enhancement of 14C-mannitol permeation through the BBB compared to vehicle: 1.0 mM test substance pre-perfused 4 min at 10 ml/min, triplicate", "procedure,_shortened": "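Perfusion was 4 min with vehicle (0.5% Tween in sterile saline) or 1.0 or 0.5 mM peptide, then immediately 4 min with 14C-mannitol (10 µCi). Brain radioactivity was measured in triplicate, reported as mean ± SD, and compared with vehicle (p < 0.05).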"}, "Caco-2 cell monolayers": {"tested_on": "Caco-2 cell monolayers", "assay": "Peptide stability on Caco-2 cell monolayers", "assay_type": "in vitro ADME"}, "blood brain barrier [4]": {"tested_on": "blood brain barrier", "assay": "In situ rat brain perfusion, [3H", "assay_type": "in vivo", "settings": "1.0 mM HAV6 first, then daunomycin with 500 µM verapamil; p < 0.001 (Fig. 3 E)"}, "EC5 domain of E-cadherin": {"tested_on": "EC5 domain of E-cadherin", "settings": "cited from earlier work"}, "MDCK cell monolayers": {"tested_on": "MDCK cell monolayers", "settings": "shown previously; cited from earlier work"}, "[5]": {"tested_on": "E-cadherin-mediated adhesion of Caco-2 cells", "settings": "shown previously; cited from earlier work"}},
  "data": [
    {"substance": "Ac-DTPPV-cap-SHAVSS-NH2", "values": [
      {"measurement": "Activity in the resealing assay compared to either ADT6 or HAV6", "setting": "[1]", "value": "did not show any improved activity"}
    ]},
    {"substance": "Ac-QDPELPDKNM-NH2 [BLG2]", "values": [
      {"measurement": "Potency in blocking homotypic cell-cell adhesion relative to BLG1 and BLG4", "setting": "[2]", "value": "more potent"}
    ]},
    {"substance": "Ac-SHAVSS-NH2 [HAV6]", "values": [
      {"measurement": "Amount of mannitol delivered to the brain: lowering when HAV6 was lowered from 1.0 mM to 0.5 mM", "setting": "blood brain barrier [3]; 0.5 mM versus 1.0 mM HAV6", "value": 40, "unit": "%"},
      {"measurement": "Enhancement of 14C-mannitol permeation through the BBB compared to vehicle", "setting": "blood brain barrier [3]", "value": "significantly enhanced"},
      {"measurement": "Metabolic stability on Caco-2 cell monolayer", "setting": "Caco-2 cell monolayers; 96-h incubation on Caco-2 cell monolayer", "value": "metabolically stable"},
      {"measurement": "Amount of daunomycin in the brain compared to vehicle-treated BBB", "setting": "blood brain barrier [4]", "value": "tremendous increase"},
      {"measurement": "Binding to the expressed EC5 domain by NMR spectroscopy", "setting": "EC5 domain of E-cadherin", "value": "bind the expressed EC5 domain"}
    ]},
    {"substance": "Ac-ADTPPV-NH2 [ADT6]", "values": [
      {"measurement": "Enhancement of 14C-mannitol permeation through MDCK cell monolayers", "setting": "MDCK cell monolayers", "value": "enhance ^14C-mannitol through MDCK cell monolayers"}
    ]},
    {"substance": "EATDSG [LABL6, reference compound]", "values": [
      {"measurement": "Enhancement of 14C-mannitol permeation through the BBB compared to vehicle", "setting": "blood brain barrier [3]", "value": "did not enhance"}
    ]},
    {"substance": "Ac-SSVAHS-NH2 [HAVrev, reference compound]", "values": [
      {"measurement": "Inhibition of resealing (% TEER difference between 8- and 2-h time points) compared to blank", "setting": "[1]; 1.0 mM peptide", "value": "could not suppress the resealing"}
    ]},
    {"substance": "Ac-NDDGGQFVVT-NH2 [BLG3]", "values": [
      {"measurement": "Inhibition of resealing (% TEER difference between 8- and 2-h time points) compared to blank", "setting": "[1]; 1.0 mM peptide", "value": "could not inhibit the resealing"}
    ]},
    {"substance": "Ac-QGADTPPVGV-NH2 [ADT10]", "values": [
      {"measurement": "Enhancement of 14C-mannitol permeation through MDCK cell monolayers", "setting": "MDCK cell monolayers", "value": "enhance ^14C-mannitol through MDCK cell monolayers"},
      {"measurement": "Inhibition of resealing of intercellular junctions (TEER time course)", "setting": "[1]", "value": "still active"},
      {"measurement": "Inhibition of resealing (% TEER difference between 8- and 2-h time points) compared to blank", "setting": "[1]; 1.0 mM peptide", "value": "significantly suppress the resealing"}
    ]},
    {"substance": "Ac-SHAVSS-cap-ADTPPV-NH2", "values": [
      {"measurement": "Activity in the resealing assay compared to either ADT6 or HAV6", "setting": "[1]", "value": "did not show any improved activity"}
    ]},
    {"substance": "Ac-HSVSAS-NH2 [HAVscr, reference compound]", "values": [
      {"measurement": "Inhibition of resealing (% TEER difference between 8- and 2-h time points) compared to blank", "setting": "[1]; 1.0 mM peptide", "value": "could not suppress the resealing"}
    ]},
    {"substance": "Ac-TYRIWRDTAN-NH2 [BLG4]", "values": [
      {"measurement": "Rank of inhibitory activity in the resealing assay among BLG peptides", "setting": "[1]; 1.0 mM peptide, AP-BL sides (Fig. 5)", "value": "best inhibitory activity"},
      {"measurement": "Inhibition of resealing (% TEER difference between 8- and 2-h time points) compared to blank", "setting": "[1]; 1.0 mM peptide", "value": "significantly suppress the resealing"},
      {"measurement": "Binding to the expressed EC5 domain by NMR spectroscopy", "setting": "EC5 domain of E-cadherin", "value": "bind the expressed EC5 domain"}
    ]},
    {"substance": "Ac-LFSHAVSSNG-NH2 [HAV10]", "values": [
      {"measurement": "Peptide concentration remaining", "setting": "Caco-2 cell monolayers; 100 µM peptide, apical side of Caco-2 cell monolayers, 8 h incubation", "value": 80, "unit": "%"},
      {"measurement": "Enhancement of 14C-mannitol permeation through MDCK cell monolayers", "setting": "MDCK cell monolayers", "value": "enhance ^14C-mannitol through MDCK cell monolayers"},
      {"measurement": "Inhibition of resealing of intercellular junctions (TEER time course)", "setting": "[1]", "value": "not at 0.5 mM"},
      {"measurement": "Inhibition of homotypic Caco-2 cell adhesion", "setting": "[5]", "value": "inhibit the homotypic Caco-2 cell adhesion"}
    ]}
  ]
}
